Data from PMC11571001 (ACS Medicinal Chemistry Letters, 2024).
Entries after “also recorded” stand apart in the source; their conditions may differ.

What was measured:
full-length human PARP2 = full-length human PARP2 (Homo sapiens, UniProt Q9UGN5); assay: PARP2 auto-poly-ADP-ribosylation, immunoblot with anti-PAR antibody; format: biochemical; details: compound 100 μM, 300 μM NAD+
Outline: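 Full-length human enzyme was recombinantly expressed in and purified from bacteria. Auto-PARylation was run in the absence and presence of test compound at 100 μM. Immunoblots were probed with anti-PAR antibody and band signal was quantified.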

HeLa cells = assay: Cellular ADP-ribosylation in H2O2-stimulated HeLa cells; format: cell-based, human; details: H2O2 1 mM, inhibitor 100 μM, 20 minutes
Outline: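 HeLa cells were stimulated with H2O2 and treated without or with test compound at 100 μM. Cellular ADP-ribosylation was imaged by confocal microscopy using an AF1521 macrodomain-based pan-ADPr binding reagent. Lysates were immunoblotted with the same pan-ADPr reagent, with anti-GAPDH as loading control. Densitometry was normalized to loading controls, and significance was reported as p < 0.05 and p < 0.01.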

[1] = biological target: catalytic domain of human PARP5a (Homo sapiens, UniProt O95271); assay: PARP5a auto-ADP-ribosylation, immunoblot with pan-ADPr binding reagent; format: biochemical; details: compound 100 μM, 300 μM NAD+
Chain of catalytic domain of human PARP5a (O95271 1112-1317): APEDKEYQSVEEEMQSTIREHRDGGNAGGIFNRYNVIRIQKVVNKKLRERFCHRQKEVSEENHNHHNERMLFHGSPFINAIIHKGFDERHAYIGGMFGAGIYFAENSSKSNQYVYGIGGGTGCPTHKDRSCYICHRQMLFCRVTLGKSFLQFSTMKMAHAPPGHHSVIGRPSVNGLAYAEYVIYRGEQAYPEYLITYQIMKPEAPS

[2] = test system: HAP1/PARP1-knockout cell lysates; assay: Protein ADP-ribosylation in HAP1/PARP1-KO cell lysates, immunoblot; format: biochemical, human; details: compound 100 μM; 600 μM NAD+; olaparib 100 μM as control
[3] = test system: HAP1 wild-type cell lysates; assay: Protein ADP-ribosylation in HAP1 wild-type cell lysates, immunoblot; format: biochemical, human; details: compound 100 μM; 600 μM NAD+; olaparib 100 μM as control
[4] = biological target: T1, catalytic domain of human PARP10 (Homo sapiens, UniProt Q53GL7); assay: PARP10 auto-ADP-ribosylation; format: biochemical; details: compound 100 μM; 300 μM NAD+; pan-ADPr binding reagent immunoblot
T1 sequence (Q53GL7 806-1025 limits assumed): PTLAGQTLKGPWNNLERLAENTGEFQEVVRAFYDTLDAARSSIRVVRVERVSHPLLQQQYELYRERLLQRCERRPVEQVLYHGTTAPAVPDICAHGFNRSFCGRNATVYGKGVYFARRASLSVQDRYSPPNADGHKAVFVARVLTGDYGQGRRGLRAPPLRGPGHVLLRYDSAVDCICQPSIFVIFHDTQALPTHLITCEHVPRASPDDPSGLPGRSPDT

Chain of full-length human PARP2 (Q9UGN5 whole entry): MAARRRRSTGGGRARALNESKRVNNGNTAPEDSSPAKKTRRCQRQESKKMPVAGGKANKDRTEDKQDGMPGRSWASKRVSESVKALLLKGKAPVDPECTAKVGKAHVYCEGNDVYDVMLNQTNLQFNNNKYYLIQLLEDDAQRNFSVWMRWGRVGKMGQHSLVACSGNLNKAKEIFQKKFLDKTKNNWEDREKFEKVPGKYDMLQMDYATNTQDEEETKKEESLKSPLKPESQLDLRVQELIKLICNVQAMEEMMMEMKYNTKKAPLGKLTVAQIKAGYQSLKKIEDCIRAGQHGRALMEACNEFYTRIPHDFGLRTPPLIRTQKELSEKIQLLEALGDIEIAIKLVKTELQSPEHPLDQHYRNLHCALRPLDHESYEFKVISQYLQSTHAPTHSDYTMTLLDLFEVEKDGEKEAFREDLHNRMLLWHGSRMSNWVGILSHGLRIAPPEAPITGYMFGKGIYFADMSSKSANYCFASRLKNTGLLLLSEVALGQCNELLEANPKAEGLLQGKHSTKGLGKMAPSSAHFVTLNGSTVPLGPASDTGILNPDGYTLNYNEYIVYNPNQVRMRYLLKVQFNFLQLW

Row | Compound | inhibition of PARP2-catalyzed auto-modification (PARylation) (full-length human PARP2) | effect on cellular ADP-ribosylation triggered by H2O2 (HeLa cells) | also measured
1 | CC(=O)c1cccc(CCCOc2ccccc2C(N)=O)c1 [compound 9] | reduced inhibition activities | – | –
2 | CC(=O)c1cccc(CCOc2ccc(F)cc2C(N)=O)c1 [compound 8] | – | no significant impact | –
3 | CC(=O)c1cccc([C@H](C)Oc2ccccc2C(N)=O)c1 [compound 5] | reduced inhibition activities | – | –
4 | CC(=O)c1cccc(COc2ccccc2C(N)=O)c1 [compound 3] | functions as an inhibitor for PARP2; also recorded: significantly inhibit | – | inhibition of PARP5a-catalyzed auto-ADP-ribosylation [1]: significantly decreased levels of ADP-ribosylation; inhibition of protein ADP-ribosylation in HAP1/PARP1-KO cell lysates [2]: no significant differences to those of olaparib-treated ones and non-modified controls; inhibition of protein ADP-ribosylation in HAP1-WT cell lysates [3]: significantly higher than those of olaparib-treated ones; inhibition of PARP10-catalyzed auto-ADP-ribosylation [4]: significantly decreased levels of ADP-ribosylation
5 | O=C(c1cc(Cc2n[nH]c(=O)c3ccccc23)ccc1F)N1CCN(C(=O)C2CC2)CC1 [olaparib, reference compound] | – | largely suppressed | –
6 | CC(=O)c1cccc([C@@H](C)Oc2ccccc2C(N)=O)c1 [compound 4] | reduced inhibition activities | – | –
7 | CC(=O)c1cccc(CCOc2ccccc2C(N)=O)c1 [compound 7] | – | no significant impact | –
